Results as given in ChEMBL document CHEMBL4706553, “Discovery of potent small molecule PROTACs targeting mutant EGFR” (Eur J Med Chem, 2020).
pIC50: −log10 of the molar value. Active and inactive are the calls of the source.

Experiments:
[1] = molecular target: von Hippel-Lindau disease tumor suppressor/Epidermal growth factor receptor (Homo sapiens, UniProt P00533+P40337, T790M/L858R); assay: Protac activity at VHL/EGFR L858R/T790M mutant in human H1975 cells assessed as induction of degradation of EGFR incubated for 48 hrs by Western blot analysis; format: cell-based; conditions: nci-h1975
How it was run: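 H1975 cells exposed to the stated concentrations for 48 h. EGFR by Western blot; n = 3. DC₅₀ by nonlinear regression, log(inhibitor) vs response.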

[2] = tested on: von Hippel-Lindau disease tumor suppressor/Epidermal growth factor receptor (Homo sapiens), P00533+P40337 [L858R,T790M]; assay: Protac activity at VHL/EGFR L858R/T790M mutant in human H1975 cells assessed as induction of degradation of EGFR by measuring reduction in Akt phosphorylation at 100 nM incubated for 48 hrs by Western blot analysis; format: cell-based; conditions: NCI-H1975
How it was run: (§1)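 HCC827 or H1975 cells treated at the stated concentrations for 48 h. Lysates probed by Western blot for EGFR, P-EGFR, Akt and P-Akt (each 1:1000); n = 2.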

[3] = tested on: von Hippel-Lindau disease tumor suppressor/Epidermal growth factor receptor (Homo sapiens), P00533+P40337 [L858R,T790M]; assay: Protac activity at VHL/EGFR L858R/T790M mutant in human H1975 cells assessed as induction of degradation of EGFR at 0.33 to 1 uM incubated for 24 hrs by Western blot analysis; format: cell-based; conditions: NCI-H1975, dose 0.33-1 µM
How it was run: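 H1975 cells, after 24 h seeding, treated at the stated concentrations for 24 h. EGFR by Western blot with β-actin loading control.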

[4] = tested on: von Hippel-Lindau disease tumor suppressor/Epidermal growth factor receptor (Homo sapiens), P00533+P40337 [UNDEFINED MUTATION]; assay: Protac activity at VHL/EGFR del19 mutant in human HCC827 cells assessed as induction of EGFR degradation at 0.033 uM pretreated with autophagy inhibitor, chloroquine for 2 hrs followed by incubation with compound for 24 hrs by Western blot analysis; format: cell-based
[5] = tested on: von Hippel-Lindau disease tumor suppressor/Epidermal growth factor receptor (Homo sapiens), P00533+P40337 [UNDEFINED MUTATION]; assay: Protac activity at VHL/EGFR del19 mutant in human HCC827 cells assessed as induction of EGFR degradation at 33 nM incubated for 24 hrs measured following drug wash-out for 24 hrs by Western blot analysis; format: cell-based
How it was run: (§2)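 HCC827 cells (RPMI-1640, 10% heat-inactivated FBS, 1% sodium pyruvate, 1% glutamine, 37 °C, 5% CO₂) treated at 33 nM for 24 h. Medium then replaced with compound-free medium, and protein harvested at the stated times. EGFR read by Western blot; n = 2.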

[6] = tested on: von Hippel-Lindau disease tumor suppressor/Epidermal growth factor receptor (Homo sapiens), P00533+P40337 [UNDEFINED MUTATION]; assay: Protac activity at VHL/EGFR del19 mutant in human HCC827 cells assessed as induction of EGFR degradation at 33 nM measured after 24 hrs by Western blot analysis; format: cell-based
How it was run: (§3)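 HCC827 cells seeded at 0.5–1 × 10⁶ per well, grown 24 h, then treated at the stated concentrations for 24 h. EGFR^del19 level by Western blot with anti-EGFR antibody and β-actin loading control.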

[7] = tested on: von Hippel-Lindau disease tumor suppressor/Epidermal growth factor receptor (Homo sapiens), P00533+P40337 [L858R,T790M]; assay: Protac activity at VHL/EGFR L858R/T790M mutant in human H1975 cells assessed as induction of degradation of EGFR at 1 uM pretreated with autophagy inhibitor, chloroquine for 2 hrs followed by incubation with compound for 24 hrs by Western blot analysis; format: cell-based; conditions: NCI-H1975
How it was run: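 H1975 cells pretreated with chloroquine for 2 h, then exposed to compound for 24 h. EGFR level by Western blot; n = 3.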

NCI-H1975 [8] = assay: Induction of apoptosis in human NCI-H1975 cells at 333 to 1000 nM measured after 48 hrs by AnnexinV-FITC/propidium iodide staining based flow cytometry analysis; format: functional, cell-based; conditions: dose 333-1000 nM
How it was run: (§4)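 To measure apoptosis, cells were seeded at 0.5–1 × 10⁶ per well, grown 24 h, then treated for 48 h. Collected cells were stained with an Annexin V-FITC apoptosis detection kit following its instructions, and apoptosis rate was read by flow cytometry. n = 2.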

HCC827 [9] = assay: Antiproliferative activity against human HCC827 cells expressing EGFR del19 mutant assessed as cell growth inhibition measured after 72 hrs by MTT assay; format: functional, cell-based; conditions: HCC827, 72 h
How it was run: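 HCC827 cells were kept in RPMI-1640 with 10% heat-inactivated FBS, 1% sodium pyruvate, 1% glutamine and 1% penicillin-streptomycin at 37 °C and 5% CO₂, seeded at 3000–8000/well and rested 24 h. Compounds were applied as a concentration series for 72 h. MTT (5 mg/mL stock in PBS) was given for 4 h, then medium was removed and DMSO added. IC50 came from nonlinear regression (log inhibitor vs response).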

NCI-H1975 [10] = assay: Inhibition of colony formation in human NCI-H1975 cells at 100 nM incubated for 15 days by crystal violet staining based analysis; format: functional, cell-based; conditions: time 15.0 day
How it was run: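 Colony formation: 200 cells per well were seeded and incubated 24 h, then kept with compound for 15 days. After three PBS washes, cells were fixed in cold 75% ethanol and stained with 0.1% crystal violet in water for 1 h. Colonies were counted.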

[11] = tested on: von Hippel-Lindau disease tumor suppressor/Epidermal growth factor receptor (Homo sapiens), P00533+P40337 [UNDEFINED MUTATION]; assay: Protac activity at VHL/EGFR del19 mutant in human HCC827 cells assessed as induction of EGFR degradation by measuring reduction in Akt phosphorylation at 3 nM incubated for 48 hrs by Western blot analysis; format: cell-based; how it was run: as §1
[12] = molecular target: von Hippel-Lindau disease tumor suppressor/Epidermal growth factor receptor (Homo sapiens, UniProt P00533+P40337); assay: Protac activity at VHL/EGFR in human A431 cells assessed as induction of degradation of EGFR at 0.1 to 3.3 uM incubated for 48 hrs by Western blot analysis; format: cell-based; conditions: A-431, dose 0.1-3.3 µM
[13] = tested on: von Hippel-Lindau disease tumor suppressor/Epidermal growth factor receptor (Homo sapiens), P00533+P40337 [UNDEFINED MUTATION]; assay: Protac activity at VHL/EGFR del19 mutant in human HCC827 cells assessed as induction of EGFR degradation at 333 nM measured after 24 hrs by Western blot analysis; format: cell-based; how it was run: as §3
HCC827 [14] = assay: Induction of apoptosis in human HCC827 cells assessed as apoptotic cells at 10 nM measured after 48 hrs by AnnexinV-FITC/propidium iodide staining based flow cytometry analysis relative to control; format: functional; how it was run: as §4
[15] = tested on: von Hippel-Lindau disease tumor suppressor/Epidermal growth factor receptor (Homo sapiens), P00533+P40337 [L858R,T790M]; assay: Protac activity at VHL/EGFR L858R/T790M mutant in human H1975 cells assessed as induction of degradation of EGFR at 100 to 333 nM precultured in medium without FBS followed by incubation with compound for 16 hrs by Western blot analysis; format: cell-based; conditions: NCI-H1975, dose 100-333 nM
How it was run: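 HCC827 or H1975 cells precultured 8 h in medium with or without FBS, then treated at the stated concentrations for 16 h. EGFR protein by Western blot; n = 3.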

[16] = tested on: von Hippel-Lindau disease tumor suppressor/Epidermal growth factor receptor (Homo sapiens), P00533+P40337 [UNDEFINED MUTATION]; assay: Protac activity at VHL/EGFR del19 mutant in human HCC827 cells assessed as induction of EGFR degradation at 33 nM incubated for 24 hrs measured following drug wash-out for 48 hrs by Western blot analysis; format: cell-based; how it was run: as §2
HepG2 = assay: Antiproliferative activity against human HepG2 cells expressing VEGFR2 assessed as cell growth inhibition measured after 72 hrs by MTT assay; format: functional, cell-based; conditions: HepG2, 72 h
How it was run: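 Cells were seeded at 3000–8000/well and allowed 24 h, then exposed to serial compound concentrations for 72 h. MTT (5 mg/mL stock in PBS) was added for 4 h, supernatant removed and DMSO added. IC50, defined as 50% growth inhibition, was derived by nonlinear regression (log inhibitor vs response).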

Q: How did the DC50 [1] turn out when `Cc1ncsc1-c1ccc(CNC(=O)[C@@H]2C[C@@H](O)CN2C(=O)[C@@H](NC(=O)CCCCCCN2CCN(c3ccc(Nc4ncc5nc(Nc6ccccc6)n(C6CCCC6)c5n4)cc3)CC2)C(C)(C)C)cc1` was run?
A: Its DC50 is 126 nM.

Q: And the Activity [2]?
A: The Activity was “Active”.

Q: What about the Activity [3] of the same compound?
A: Its Activity is “Active”.

Q: What about the Activity [4] of the same compound?
A: The Activity was “inactive”.

Q: And the Activity [5]?
A: The Activity was “Active”.

Q: What about the Activity [6] of the same compound?
A: Its Activity is “Active”.

Q: And the Activity [7]?
A: Its Activity is “inactive”.

Q: And the Activity (NCI-H1975 [8])?
A: Its Activity is “inactive”.

Q: What about the pIC50 (HCC827 [9]) of the same compound?
A: Its pIC50 is 9.08.

Q: What about the inhibition (NCI-H1975 [10]) of the same compound?
A: Its inhibition is “Active”.

Q: And the Activity [11]?
A: The Activity was “Active”.

Q: And the Activity [12]?
A: Its Activity is “inactive”.

Q: And the Activity [13]?
A: The Activity was “inactive”.

Q: And the Activity (HCC827 [14])?
A: The Activity was 31.07%.

Q: And the Activity [15]?
A: The Activity was “Active”.

Q: What about the Activity [16] of the same compound?
A: Its Activity is “inactive”.

Q: And the pIC50 (HepG2)?
A: Its pIC50 is < 5.30.
